The source made the active and inactive calls. No cut-off for these calls is given here.
Key:
[1] = molecular target: T1, Peroxisome proliferator-activated receptor delta (Homo sapiens) (UniProt Q03181); assay: Transactivation of human GAL4-fused PPARdelta LBD expressed in African green monkey COS7 cells co-expressing 5Gal4 pGL3 TK Luc after overnight incubation by luciferase reporter gene assay relative to GW501516; type: cell-based
T1 sequence (whole entry): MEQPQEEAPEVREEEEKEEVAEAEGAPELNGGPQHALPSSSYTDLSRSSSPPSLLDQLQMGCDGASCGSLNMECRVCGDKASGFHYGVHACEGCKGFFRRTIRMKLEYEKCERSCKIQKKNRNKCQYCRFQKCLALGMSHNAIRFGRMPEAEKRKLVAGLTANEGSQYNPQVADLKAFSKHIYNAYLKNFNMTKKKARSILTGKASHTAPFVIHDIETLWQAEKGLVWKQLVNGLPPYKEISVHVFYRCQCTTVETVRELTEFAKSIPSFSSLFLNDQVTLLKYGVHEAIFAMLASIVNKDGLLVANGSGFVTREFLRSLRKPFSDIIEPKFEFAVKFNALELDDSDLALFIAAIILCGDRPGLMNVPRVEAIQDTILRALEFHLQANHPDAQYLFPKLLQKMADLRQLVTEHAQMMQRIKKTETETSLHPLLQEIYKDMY
Procedure, shortened: (§1)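 Cell-based Gal-4 transactivation assay in COS-7 cells transfected with PPARα, PPARδ or PPARγ ligand-binding domain. EC50 and Emax were derived, with Emax as maximum activation in percent of control. EC50s are means of at least two independent experiments performed in triplicate.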

[2] = molecular target: T2, Peroxisome proliferator-activated receptor delta (Mus musculus) (UniProt P35396); assay: Transactivation of PPARdelta in mouse C2C12 cells assessed increase in [14C]oleate beta-oxidation at 1 uM preincubated for 48 hrs followed by [14C]oleate addition during last 2 hrs of incubation period relative to control; type: cell-based
T2 sequence (whole entry): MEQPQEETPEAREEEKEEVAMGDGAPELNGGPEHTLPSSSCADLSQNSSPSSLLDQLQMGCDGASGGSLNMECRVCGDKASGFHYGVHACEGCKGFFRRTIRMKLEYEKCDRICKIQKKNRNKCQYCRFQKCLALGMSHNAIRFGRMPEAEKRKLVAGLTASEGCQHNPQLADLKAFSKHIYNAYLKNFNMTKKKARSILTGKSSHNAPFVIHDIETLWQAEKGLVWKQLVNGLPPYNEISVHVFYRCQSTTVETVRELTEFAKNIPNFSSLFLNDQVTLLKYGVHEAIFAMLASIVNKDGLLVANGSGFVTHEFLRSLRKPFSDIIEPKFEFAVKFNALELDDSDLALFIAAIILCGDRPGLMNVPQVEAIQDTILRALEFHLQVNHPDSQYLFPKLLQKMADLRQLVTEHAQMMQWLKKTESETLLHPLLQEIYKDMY
Procedure, shortened: (§2)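 Fatty acid beta-oxidation was used as the functional read-out. PPARα activity was tested in human hepatoma HuH7 cells and PPARδ activity in mouse myoblast C2C12 cells, at 1, 3, 10 and 30 µM. Values are % beta-oxidation, mean of at least 2 independent experiments run in triplicate, with single-experiment values flagged.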

[3] = Tmax in C57Bl6 mouse at 10 mg/kg, po administered as single oral dose; type: ADME, organism-based; conditions: in vivo
Procedure, shortened: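 Single oral dose of 10 mg/kg in methyl cellulose vehicle given to C57Bl6 mice. Plasma was sampled over a 24 h period. […]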

[4] = molecular target: T3, Peroxisome proliferator-activated receptor alpha (Homo sapiens) (UniProt Q07869); assay: Transactivation of PPARalpha in human HuH7 cells assessed increase in [14C]oleate beta-oxidation at 10 uM preincubated for 48 hrs followed by [14C]oleate addition during last 2 hrs of incubation period relative to control; type: cell-based; procedure, shortened: as §2
T3 sequence (whole entry): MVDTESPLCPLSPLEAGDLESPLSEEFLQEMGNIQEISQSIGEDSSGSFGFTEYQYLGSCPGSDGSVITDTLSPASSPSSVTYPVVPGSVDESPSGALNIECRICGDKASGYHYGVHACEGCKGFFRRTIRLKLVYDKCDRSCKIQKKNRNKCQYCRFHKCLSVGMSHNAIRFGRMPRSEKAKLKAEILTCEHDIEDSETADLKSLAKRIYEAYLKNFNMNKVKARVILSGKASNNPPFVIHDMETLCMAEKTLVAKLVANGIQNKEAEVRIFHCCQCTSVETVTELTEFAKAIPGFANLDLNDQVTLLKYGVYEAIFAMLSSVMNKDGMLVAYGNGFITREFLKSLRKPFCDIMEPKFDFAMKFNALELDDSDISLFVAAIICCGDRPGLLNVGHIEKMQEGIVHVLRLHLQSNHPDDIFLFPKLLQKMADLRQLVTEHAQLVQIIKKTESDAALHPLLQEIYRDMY

[5] = molecular target: T4, Peroxisome proliferator-activated receptor gamma (Homo sapiens, UniProt P37231)
T4 sequence (P37231 whole entry): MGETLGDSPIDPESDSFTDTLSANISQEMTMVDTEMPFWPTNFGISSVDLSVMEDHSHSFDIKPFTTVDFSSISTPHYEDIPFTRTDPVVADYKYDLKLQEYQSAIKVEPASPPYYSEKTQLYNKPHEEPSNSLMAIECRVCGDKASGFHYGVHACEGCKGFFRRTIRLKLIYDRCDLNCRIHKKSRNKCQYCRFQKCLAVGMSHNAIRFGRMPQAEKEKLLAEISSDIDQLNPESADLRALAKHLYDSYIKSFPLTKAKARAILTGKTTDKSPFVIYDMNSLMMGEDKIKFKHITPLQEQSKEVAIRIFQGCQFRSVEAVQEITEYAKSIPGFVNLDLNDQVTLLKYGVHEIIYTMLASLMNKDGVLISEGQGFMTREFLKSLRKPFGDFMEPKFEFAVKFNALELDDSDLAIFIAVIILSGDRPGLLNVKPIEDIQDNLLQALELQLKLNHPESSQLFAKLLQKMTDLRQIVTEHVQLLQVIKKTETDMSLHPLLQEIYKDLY

Mus musculus = assay: Increase in plasma adiponctin level in C57Bl6/J mouse model of CCl4-induced liver fibrosis at 3 to 30 mg/kg, po qd for 3 weeks; type: functional, organism-based
Procedure, shortened: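 CCl4-induced liver fibrosis mice were dosed orally once daily at 3, 10 or 30 mg/kg for 3 weeks. Controls were CCl4-vehicle, vehicle oil and saline-injected groups. Liver collagen was scored by picrosirius red staining of histological sections. Plasma triglycerides and adiponectin were also measured. Analysis was one-way ANOVA with Dunnett's test.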

[6] = molecular target: T5, Peroxisome proliferator-activated receptor alpha (Homo sapiens, UniProt Q07869); assay: Transactivation of human GAL4-fused PPARalpha LBD expressed in African green monkey COS7 cells co-expressing 5Gal4 pGL3 TK Luc after overnight incubation by luciferase reporter gene assay; type: cell-based; procedure, shortened: as §1
T5 sequence (Q07869 whole entry): T3 sequence (whole entry)

[7] = molecular target: T2, Peroxisome proliferator-activated receptor delta (Mus musculus); assay: Transactivation of PPARdelta in mouse C2C12 cells assessed increase in [14C]oleate beta-oxidation at 10 uM preincubated for 48 hrs followed by [14C]oleate addition during last 2 hrs of incubation period relative to control; type: cell-based; procedure, shortened: as §2
[8] = molecular target: T3, Peroxisome proliferator-activated receptor alpha (Homo sapiens); assay: Transactivation of PPARalpha in human HuH7 cells assessed increase in [14C]oleate beta-oxidation at 30 uM preincubated for 48 hrs followed by [14C]oleate addition during last 2 hrs of incubation period relative to control; type: cell-based; procedure, shortened: as §2

Emax [1] [%]	Activity [2] [%]	Tmax [3] [h]	Activity [4] [%]	EC50 [5] [nM]	EC50 [6] [nM]	Activity [7] [%]	Activity [8] [%]	SMILES	Activity (Mus musculus)
105	12	1	113	3210	1540	67	120	O=C(O)CCCc1cc2cc(Cl)ccc2n1S(=O)(=O)c1ccc2ncsc2c1 [LANIFIBRANOR]	Active
56	-6	1	45	–	260	12	96	O=C(O)CCc1cc2cc(Cl)ccc2n1S(=O)(=O)c1ccccc1	–
